Broadly, the IC50 is the concentration that inhibits the measured activity by half.

Some results are limits rather than exact numbers.

Assay [1] is described as follows: Inhibition of starfish CDK1/cyclin B in presence of 15 uM ATP. Also noted: species or system Marthasterias glacialis.
The target in assay [2] is Cyclin-dependent kinase 5/CDK5 activator 1 (Homo sapiens, UniProt Q00535). Kind of assay: Inhibition of mammalian CDK5/p25. It counts as protein-complex assay. In a few lines:
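Recombinant CDK5 and p25, each expressed in E. coli as GST fusions and affinity-purified on glutathione agarose, mixed in equal amounts. Phosphate incorporation onto P81 paper read by scintillation counting, blank subtracted. Activity taken as % of uninhibited. IC50 from dose-response curves.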

In a further assay the test system is SH-SY5Y. The assay can be described thus: Survival of human SH-SY5Y cells at 25 uM by MTS reduction assay. It counts as functional, cell-based. The following applies: for viability at 25 µM: Homo sapiens, SH-SY5Y, read-out: Survival. In a few lines:
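Viability was read by MTS reduction and expressed as percent of untreated cells, as the average ± SE of three independent measurements, representative of two independent experiments.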
On the technique in general: Tetrazolium assays rely on reduction of a dye to a coloured formazan, in cell work by metabolically active cells.

Cyclin-dependent kinase 5/CDK5 activator 1, sequence (Q00535 whole entry, the tested form may be a part): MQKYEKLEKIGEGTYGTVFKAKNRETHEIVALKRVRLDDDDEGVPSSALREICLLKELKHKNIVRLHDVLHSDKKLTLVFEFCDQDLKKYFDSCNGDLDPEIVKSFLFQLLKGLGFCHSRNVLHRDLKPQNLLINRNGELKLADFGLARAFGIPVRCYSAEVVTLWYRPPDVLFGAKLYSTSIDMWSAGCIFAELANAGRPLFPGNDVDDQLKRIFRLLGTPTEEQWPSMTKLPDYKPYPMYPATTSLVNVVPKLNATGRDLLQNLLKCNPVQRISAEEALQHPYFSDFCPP
Cyclin-dependent kinase 5/CDK5 activator 1, sequence (Q15078 whole entry, further chain, the tested form may be a part): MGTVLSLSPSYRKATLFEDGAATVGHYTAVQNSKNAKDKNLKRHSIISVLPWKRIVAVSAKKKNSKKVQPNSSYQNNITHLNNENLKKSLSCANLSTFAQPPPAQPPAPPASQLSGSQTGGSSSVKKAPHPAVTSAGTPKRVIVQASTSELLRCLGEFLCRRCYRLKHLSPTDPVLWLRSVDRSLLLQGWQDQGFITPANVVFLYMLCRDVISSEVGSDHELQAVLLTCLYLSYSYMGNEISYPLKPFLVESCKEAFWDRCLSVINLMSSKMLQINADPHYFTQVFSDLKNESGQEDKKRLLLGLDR

For `O=C1C(c2c(O)[nH]c3c(Cl)cccc23)=Nc2ccccc21`, the IC50 in assay [1] is above 10 µM; in assay [2] it was above 100 µM. Also, the viability at 25 µM in the assay with SH-SY5Y was determined as 92%.
For the compound `CO/N=C1/C(c2c(O)n(C)c3c(I)cccc23)=Nc2ccccc21`, the IC50 in assay [1] was above 10 µM; in assay [2], above 100 µM. Moreover, in the assay on SH-SY5Y, the viability at 25 µM was 99%.
The corresponding values for `CO/N=C1\C(c2c(O)[nH]c3ccccc23)=Nc2ccccc21` are 1.4 µM, 0.4 µM and 86%.
The corresponding values for `CO/N=C1/C(c2c(O)[nH]c3c(F)cccc23)=Nc2ccccc21` are above 10 µM, above 100 µM and 105%.
For `Cn1c(O)c(C2=Nc3ccccc3C2=O)c2ccccc21`, the IC50 in assay [1] was 100 µM. Also, the viability at 25 µM in the assay on SH-SY5Y worked out at 98%.
In the case of `CC(=O)O/N=C1/C(c2c(O)[nH]c3c(Br)cccc23)=Nc2ccccc21`, the concentration for half-maximal inhibition (IC50) in assay [1] and in assay [2] was above 100 µM throughout. Moreover, the viability at 25 µM in the assay on SH-SY5Y was found to be 61%.
For `O=Nc1c(-c2c(O)[nH]c3c(I)cccc23)[nH]c2ccccc12`, the concentration for half-maximal inhibition (IC50) was 66 µM in assay [1] and 77 µM in assay [2]. Besides, the viability at 25 µM in the assay on SH-SY5Y was 64%.
For `CO/N=C1/C(c2c(O)[nH]c3c(Br)cccc23)=Nc2ccccc21` the same measures were above 100 µM, above 100 µM and 97%.
For `CO/N=C1/C(c2c(O)[nH]c3c(I)cccc23)=Nc2ccccc21` the same measures were above 10 µM, above 100 µM and 84%.
As for `Cl.Oc1[nH]c2c(Br)cccc2c1C1=Nc2ccccc2/C1=N\OCCN1CCOCC1`, the figures for the IC50 in assay [1] and in assay [2] were above 100 µM and above 10 µM, respectively. Also, the Survival with SH-SY5Y came out at 76%.
For `Cn1c(O)c(-c2[nH]c3ccccc3c2N=O)c2cccc(F)c21`, the IC50 in assay [1] and in assay [2] was above 100 µM each time. Also, the viability at 25 µM in the assay on SH-SY5Y is 99%.
With `Cn1c(O)c(-c2[nH]c3ccccc3c2N=O)c2cccc(Cl)c21`, the concentration for half-maximal inhibition (IC50) in assay [1] and in assay [2] was above 100 µM each time. Also, the viability at 25 µM in the assay on SH-SY5Y turned out to be 94%.
On to `CC(=O)O/N=C1/C(c2c(O)[nH]c3c(Cl)cccc23)=Nc2ccccc21`, for which the IC50 in assay [1] is above 10 µM; in assay [2], above 100 µM. Besides, in the assay on SH-SY5Y, the viability at 25 µM was determined as 89%.
For the compound `CC(=O)O/N=C1/C(c2c(O)n(C)c3c(Cl)cccc23)=Nc2ccccc21`, the IC50 was above 10 µM in assay [1] and above 100 µM in assay [2]. For the same compound, the viability at 25 µM in the assay with SH-SY5Y was determined as 96%.
Consider `CC(=O)O/N=C1/C(c2c(O)n(C)c3c(F)cccc23)=Nc2ccccc21`, for which the IC50 is above 10 µM in assay [1] and above 100 µM in assay [2]. Besides, the viability at 25 µM in the assay with SH-SY5Y is 105%.
For `O=C1C(c2c(O)[nH]c3c(I)cccc23)=Nc2ccccc21` the same measures were above 10 µM, above 100 µM and 96%.
Turning to `CC(=O)O/N=C1/C(c2c(O)n(C)c3c(Br)cccc23)=Nc2ccccc21`, the IC50 in assay [1] was 70 µM; in assay [2], above 100 µM. In addition, the viability at 25 µM in the assay on SH-SY5Y came to 95%.
As for `CC(=O)O/N=C1/C(c2c(O)[nH]c3c(F)cccc23)=Nc2ccccc21`, the IC50 in assay [1] is 15 µM; in assay [2], above 100 µM. Further, the viability at 25 µM in the assay on SH-SY5Y was found to be 39%.
Consider `O=C1C(c2c(O)[nH]c3c(Br)cccc23)=Nc2ccccc21`, for which the IC50 in assay [1] and in assay [2] was above 100 µM in each case. Further, the viability at 25 µM with SH-SY5Y was found to be 92%.
In the case of `Cn1c(O)c(C2=Nc3ccccc3C2=O)c2cccc(Cl)c21`, the IC50 is above 10 µM in assay [1] and above 100 µM in assay [2]. In addition, the viability at 25 µM in the assay with SH-SY5Y worked out at 94%.
As to `O=C1C(c2c(O)[nH]c3c(F)cccc23)=Nc2ccccc21`, the results for the IC50 in assay [1] and in assay [2] were 10 µM and at least 10 µM, respectively. The viability at 25 µM in the assay on SH-SY5Y amounted to 70%.
For the compound `Cn1c(O)c(-c2[nH]c3ccccc3c2N=O)c2cccc(I)c21`, the IC50 in assay [1] and in assay [2] was above 100 µM throughout. Also, in the assay on SH-SY5Y, the viability at 25 µM is 74%.
In the case of `CO/N=C1/C(c2c(O)n(C)c3c(F)cccc23)=Nc2ccccc21`, the IC50 is above 10 µM in assay [1] and above 100 µM in assay [2]. In addition, in the assay on SH-SY5Y, the viability at 25 µM is 107%.
In the case of `CO/N=C1/C(c2c(O)[nH]c3c(Cl)cccc23)=Nc2ccccc21`, the IC50 is above 10 µM in assay [1] and above 100 µM in assay [2]. Moreover, the viability at 25 µM with SH-SY5Y is 97%.
Turning to `Cn1c(O)c(-c2[nH]c3ccccc3c2N=O)c2ccccc21`, the IC50 in assay [1] was 73 µM. In addition, the viability at 25 µM with SH-SY5Y is 100%.
In the case of `Cn1c(O)c(C2=Nc3ccccc3C2=O)c2cccc(F)c21`, the IC50 in assay [1] is above 10 µM; in assay [2], above 100 µM. In the assay on SH-SY5Y, the viability at 25 µM was 101%.
In the case of `CC(=O)O/N=C1\C(c2c(O)[nH]c3ccccc23)=Nc2ccccc21`, the midpoint of inhibition in assay [2], the IC50, lay at 0.7 µM. For the same compound, in the assay on SH-SY5Y, the viability at 25 µM amounted to 36%.
Take `CC(=O)O/N=C1/C(c2c(O)[nH]c3c(I)cccc23)=Nc2ccccc21`: the IC50 in assay [1] was above 10 µM; in assay [2] it was above 100 µM. Also, in the assay on SH-SY5Y, the viability at 25 µM worked out at 67%.
For `Cl.Cn1c(O)c(C2=Nc3ccccc3/C2=N\OCCN2CCOCC2)c2cccc(Br)c21` the same measures were above 10 µM, above 10 µM and 90%.
For `CCN(CC)C(=O)O/N=C1/C(c2c(O)[nH]c3c(Br)cccc23)=Nc2ccccc21`, the IC50 in assay [1] and in assay [2] was above 100 µM each time. Moreover, in the assay on SH-SY5Y, the viability at 25 µM was 106%.
Take `Cn1c(O)c(C2=Nc3ccccc3C2=O)c2cccc(Br)c21`: the results for the IC50 in assay [1] and in assay [2] were 100 µM and above 100 µM, respectively. Further, the viability at 25 µM in the assay with SH-SY5Y was determined as 98%.
As for `CO/N=C1/C(c2c(O)n(C)c3c(Br)cccc23)=Nc2ccccc21`, the IC50 in assay [1] and in assay [2] was above 100 µM each time. For the same compound, the viability at 25 µM in the assay with SH-SY5Y came to 100%.
On to `Cn1c(O)c(-c2[nH]c3ccccc3c2N=O)c2cccc(Br)c21`, for which the IC50 in assay [1] and in assay [2] was above 100 µM each time. Besides, the viability at 25 µM in the assay on SH-SY5Y was 84%.
For `Oc1[nH]c2c(Br)cccc2c1C1=Nc2ccccc2/C1=N\OCCBr`, the values for the IC50 in assay [1] and in assay [2] were above 100 µM and 25 µM, respectively. For the same compound, the viability at 25 µM in the assay on SH-SY5Y came to 87%.
For the compound `Cn1c(O)c(C2=Nc3ccccc3C2=O)c2cccc(I)c21`, the IC50 in assay [1] is above 10 µM; in assay [2], above 100 µM. In the assay with SH-SY5Y (sh-sy5y), this compound displayed a Survival of 93%.
Take `CC(=O)O/N=C1/C(c2c(O)n(C)c3c(I)cccc23)=Nc2ccccc21`: the figures for the IC50 in assay [1] and in assay [2] were above 10 µM and above 100 µM, respectively. Besides, the viability at 25 µM in the assay on SH-SY5Y was found to be 82%.
The corresponding values for `Cn1c(O)c(C2=Nc3ccccc3/C2=N\OCCn2ccnc2)c2cccc(Br)c21` are above 10 µM, above 10 µM and 85%.
The corresponding values for `CO/N=C1/C(c2c(O)n(C)c3c(Cl)cccc23)=Nc2ccccc21` are above 10 µM, above 100 µM and 99%.
For `CCN(CC)C(=O)O/N=C1/C(c2c(O)n(C)c3c(Br)cccc23)=Nc2ccccc21` the same measures were above 10 µM, above 10 µM and 105%.
For the compound `O=C1Nc2ccccc2/C1=C1/Nc2ccccc2C1=O` [INDIRUBIN], in the assay on SH-SY5Y, the viability at 25 µM came to 104%.

Values taken from ChEMBL document CHEMBL1137414, “3'-Substituted 7-halogenoindirubins, a new class of cell death inducing agents” (J Med Chem, 2006).
